41 compounds from ChEMBL document CHEMBL3632546 (Eur J Med Chem, 2015) can be followed below.

Molecules are shown by their SMILES. Activity calls are given as the source filed them. The rule behind the calls is not given here.

The target in one assay is T1, Renin (Homo sapiens, UniProt P00797).
T1 sequence (P00797 whole entry): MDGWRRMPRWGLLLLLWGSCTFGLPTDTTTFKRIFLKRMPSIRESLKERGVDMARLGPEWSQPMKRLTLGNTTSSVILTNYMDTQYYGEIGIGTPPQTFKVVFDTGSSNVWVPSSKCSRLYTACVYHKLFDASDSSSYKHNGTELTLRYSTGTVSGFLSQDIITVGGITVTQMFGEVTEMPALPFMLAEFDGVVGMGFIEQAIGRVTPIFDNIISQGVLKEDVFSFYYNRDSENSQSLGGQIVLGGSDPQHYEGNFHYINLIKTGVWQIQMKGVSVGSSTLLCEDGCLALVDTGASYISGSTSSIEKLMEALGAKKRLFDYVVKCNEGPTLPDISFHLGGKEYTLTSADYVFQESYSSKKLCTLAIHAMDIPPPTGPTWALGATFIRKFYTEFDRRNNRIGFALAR
Nature of the assay: Inhibition of human recombinant renin preincubated for 30 mins followed by substrate addition measured after 15 mins by fluorescence analysis. Summed up: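 Fluorogenic renin kit (Ex/Em 490/520 nm). Reaction started with pre-warmed renin substrate (20 µM solution) and run 15 min at 37 °C. RFU read with substrate-only wells as background. Vehicle, buffer and peptide inhibitor (10 µM solution) controls included.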
Consider `COCCCOc1cc(C[C@@H](C[C@H](N)[C@@H](O)C[C@H](C(=O)NCC(C)(C)Cc2ccc(OC)cc2)C(C)C)C(C)C)ccc1OC`, for which the concentration for half-maximal inhibition (IC50) came out at 10.2 nM.
Regarding `COCCCOc1cc(C[C@@H](C[C@H](N)[C@@H](O)C[C@H](C(=O)NCC(C)(C)Cc2ccc3ccccc3c2)C(C)C)C(C)C)ccc1OC`, the 50% inhibitory concentration (IC50) worked out at 11.2 nM.
Same read-out and setting: then `COCCCOc1cc(C[C@@H](C[C@H](N)[C@@H](O)C[C@H](C(=O)NCCc2ccccn2)C(C)C)C(C)C)ccc1OC`, with 2.6 nM.
Regarding `COCCCOc1cc(C[C@@H](C[C@H](N)[C@@H](O)C[C@H](C(=O)NCC(C)(C)Cc2cc(F)ccc2F)C(C)C)C(C)C)ccc1OC`, the concentration for half-maximal inhibition (IC50) is 12.4 nM.
Take `COCCCOc1cc(C[C@@H](C[C@H](N)[C@@H](O)C[C@H](C(=O)NCC(C)(C)Cc2ccc(OC(F)(F)F)cc2)C(C)C)C(C)C)ccc1OC`: the IC50 turned out to be 13.4 nM.
Same read-out and setting: the value for `COCCCOc1cc(C[C@@H](C[C@H](N)[C@@H](O)C[C@H](C(=O)NCC(C)(C)Cn2cc(C3(O)CCCC3)nn2)C(C)C)C(C)C)ccc1OC` was 5.2 nM; that for `COCCCOc1cc(C[C@@H](C[C@H](N)[C@@H](O)C[C@H](C(=O)NCC(C)(C)Cn2cc(C3CC3)nn2)C(C)C)C(C)C)ccc1OC` was 1.6 nM; that for `COCCCOc1cc(C[C@@H](C[C@H](N)[C@@H](O)C[C@H](C(=O)N[C@H](C)c2ccc(Cl)cc2)C(C)C)C(C)C)ccc1OC` was 30 nM.
Still for that read-out and setting: the value for `CCCCCCc1cn(CC(C)(C)CNC(=O)[C@@H](C[C@H](O)[C@@H](N)C[C@H](Cc2ccc(OC)c(OCCCOC)c2)C(C)C)C(C)C)nn1` was 17.1 nM.
On the same count and under the same terms, the value for `COCCCOc1cc(C[C@@H](C[C@H](N)[C@@H](O)C[C@H](C(=O)NCC(C)(C)Cc2cccc(F)c2)C(C)C)C(C)C)ccc1OC` was 9.8 nM; that for `COCCCOc1cc(C[C@@H](C[C@H](N)[C@@H](O)C[C@H](C(=O)NCC(C)(C)CC2CCCCC2)C(C)C)C(C)C)ccc1OC` was 15.5 nM.
`COCCCOc1cc(C[C@@H](C[C@H](N)[C@@H](O)C[C@H](C(=O)NCC(C)(C)Cn2ccnn2)C(C)C)C(C)C)ccc1OC`: the IC50 turned out to be 2 nM.
Still for that read-out and setting: then `COCCCOc1cc(C[C@@H](C[C@H](N)[C@@H](O)C[C@H](C(=O)NCCc2ccccc2Cl)C(C)C)C(C)C)ccc1OC`, with 27.7 nM; and `CCN(CC)Cc1cn(CC(C)(C)CNC(=O)[C@@H](C[C@H](O)[C@@H](N)C[C@H](Cc2ccc(OC)c(OCCCOC)c2)C(C)C)C(C)C)nn1`, with 2.1 nM.
For `COCCCOc1cc(C[C@@H](C[C@H](N)[C@@H](O)C[C@H](C(=O)N[C@@H](C)c2ccc(Cl)cc2)C(C)C)C(C)C)ccc1OC`, the IC50 turned out to be 15.2 nM.
On the same count and under the same terms, the value for `COCCCOc1cc(C[C@@H](C[C@H](N)[C@@H](O)C[C@H](C(=O)NCC(C)(C)Cn2cc(CN(C(C)C)C(C)C)nn2)C(C)C)C(C)C)ccc1OC` was 2.7 nM; that for `CCCCc1cn(CC(C)(C)CNC(=O)[C@@H](C[C@H](O)[C@@H](N)C[C@H](Cc2ccc(OC)c(OCCCOC)c2)C(C)C)C(C)C)nn1` was 5.8 nM; that for `COCCCOc1cc(C[C@@H](C[C@H](N)[C@@H](O)C[C@H](C(=O)NCC(C)(C)Cc2cccc(Cl)c2)C(C)C)C(C)C)ccc1OC` was 9.8 nM.
Still for that read-out and setting: the value for `COCCCOc1cc(C[C@@H](C[C@H](N)[C@@H](O)C[C@H](C(=O)NCC(C)(C)Cn2cc(-c3ccccc3)nn2)C(C)C)C(C)C)ccc1OC` was 5 nM; that for `COCCCOc1cc(C[C@@H](C[C@H](N)[C@@H](O)C[C@H](C(=O)NCC(C)(C)Cn2cc(CN3CCOCC3)nn2)C(C)C)C(C)C)ccc1OC` was 1.1 nM; that for `COCCCOc1cc(C[C@@H](C[C@H](N)[C@@H](O)C[C@H](C(=O)NCC(C)(C)Cc2ccccc2)C(C)C)C(C)C)ccc1OC` was 34 nM.
Same read-out and setting: then `COCCCOc1cc(C[C@@H](C[C@H](N)[C@@H](O)C[C@H](C(=O)NCC(C)(C)Cn2cc(C(C)(C)C)nn2)C(C)C)C(C)C)ccc1OC`, with 7 nM; and `COCCCOc1cc(C[C@@H](C[C@H](N)[C@@H](O)C[C@H](C(=O)NCC(C)(C)Cc2ccccc2F)C(C)C)C(C)C)ccc1OC`, with 9.2 nM; and `COCCCOc1cc(C[C@@H](C[C@H](N)[C@@H](O)C[C@H](C(=O)NCC(C)(C)Cn2cc(CN3CCCCC3)nn2)C(C)C)C(C)C)ccc1OC`, with 1 nM.
Take `COCCCOc1cc(C[C@@H](C[C@H](N)[C@@H](O)C[C@H](C(=O)NCCc2cccc(OC)c2)C(C)C)C(C)C)ccc1OC`: the IC50 came to 7.2 nM.
Same read-out and setting: then `COCCCOc1cc(C[C@@H](C[C@H](N)[C@@H](O)C[C@H](C(=O)NCC(C)(C)Cn2cc(-c3ccc(C)cc3)nn2)C(C)C)C(C)C)ccc1OC`, with 13.1 nM.
With `COCCCOc1cc(C[C@@H](C[C@H](N)[C@@H](O)C[C@H](C(=O)NCC(C)(C)Cc2c(F)cccc2F)C(C)C)C(C)C)ccc1OC`, the concentration for half-maximal inhibition (IC50) stood at 16.1 nM.
On the same count and under the same terms, the value for `COCCCOc1cc(C[C@@H](C[C@H](N)[C@@H](O)C[C@H](C(=O)N[C@H](C)c2ccc(Br)cc2)C(C)C)C(C)C)ccc1OC` was 33.7 nM; that for `COCCCOc1cc(C[C@@H](C[C@H](N)[C@@H](O)C[C@H](C(=O)NCC(C)(C)Cc2cccnc2)C(C)C)C(C)C)ccc1OC` was 2.2 nM; that for `COCCCOc1cc(C[C@@H](C[C@H](N)[C@@H](O)C[C@H](C(=O)NCC(C)(C)Cc2cccc(OC)c2)C(C)C)C(C)C)ccc1OC` was 12.3 nM.
In the case of `COCCCOc1cc(C[C@@H](C[C@H](N)[C@@H](O)C[C@H](C(=O)NCC(C)(C)Cn2cc(CCO)nn2)C(C)C)C(C)C)ccc1OC.Cl`, the IC50 was found to be 0.7 nM.
The same measure, in the same setting: the value for `COCCCOc1cc(C[C@@H](C[C@H](N)[C@@H](O)C[C@H](C(=O)NCC(C)(C)Cn2cc(-c3ccccn3)nn2)C(C)C)C(C)C)ccc1OC` was 1.5 nM; that for `COCCCOc1cc(C[C@@H](C[C@H](N)[C@@H](O)C[C@H](C(=O)NCC(C)(C)Cc2ccncc2)C(C)C)C(C)C)ccc1OC` was 1.5 nM.
Same read-out and setting: the value for `COCCCOc1cc(C[C@@H](C[C@H](N)[C@@H](O)C[C@H](C(=O)NCC(C)(C)CCOc2ccccc2)C(C)C)C(C)C)ccc1OC` was 8.5 nM.
As for `COCCCOc1cc(C[C@@H](C[C@H](N)[C@@H](O)C[C@H](C(=O)NCCc2ccc3c(c2)OCO3)C(C)C)C(C)C)ccc1OC`, the half-maximal inhibitory concentration (IC50) turned out to be 11 nM.
Still for that read-out and setting: then `COCCCOc1cc(C[C@@H](C[C@H](N)[C@@H](O)C[C@H](C(=O)NCC(C)(C)Cn2cc(CO)nn2)C(C)C)C(C)C)ccc1OC`, with 0.9 nM.
As to `COCCCOc1cc(C[C@@H](C[C@H](N)[C@@H](O)C[C@H](C(=O)N[C@@H](C)c2ccc(Br)cc2)C(C)C)C(C)C)ccc1OC`, the concentration for half-maximal inhibition (IC50) was found to be 20.9 nM.
With `COCCCOc1cc(C[C@@H](C[C@H](N)[C@@H](O)C[C@H](C(=O)NCC(C)(C)Cn2cc(CN(C)C)nn2)C(C)C)C(C)C)ccc1OC`, the half-maximal inhibitory concentration (IC50) amounted to 1.9 nM.
`COCCCOc1cc(C[C@@H](C[C@H](N)[C@@H](O)C[C@H](C(=O)NCC(C)(C)CCN2CCOCC2)C(C)C)C(C)C)ccc1OC`: the IC50 is 1.8 nM.
On the same count and under the same terms, the value for `COCCCOc1cc(C[C@@H](C[C@H](N)[C@@H](O)C[C@H](C(=O)NCC(C)(C)Cn2cc(C(C)O)nn2)C(C)C)C(C)C)ccc1OC` (stereo partly drawn) was 1.1 nM.

The subject of another assay is Mus musculus. Briefly: Antihypersensitive activity in po dosed double transgenic hypertensive mouse harboring human angiotensinogen and human renin genes assessed as reduction of mean arterial blood pressure monitored 24 hrs post dose. The assay is classed as functional, organism-based.
Consider `COCCCOc1cc(C[C@@H](C[C@H](N)[C@@H](O)C[C@H](C(=O)NCC(C)(C)Cn2cc(CCO)nn2)C(C)C)C(C)C)ccc1OC.Cl`, for which the Activity result was “Dose-dependent effect”.

In the next assay the target is Cathepsin D (Homo sapiens) (UniProt P07339). Briefly: Inhibition of human recombinant cathepsin D preincubated for 30 mins followed by substrate addition measured after 15 mins by fluorescence analysis.
Chain of Cathepsin D (Homo sapiens) (P07339 65-162 limits assumed): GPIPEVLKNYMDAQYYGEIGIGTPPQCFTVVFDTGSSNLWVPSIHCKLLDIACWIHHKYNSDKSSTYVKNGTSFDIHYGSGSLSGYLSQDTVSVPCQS
Chain of Cathepsin D (Homo sapiens) (P07339 169-412 limits assumed): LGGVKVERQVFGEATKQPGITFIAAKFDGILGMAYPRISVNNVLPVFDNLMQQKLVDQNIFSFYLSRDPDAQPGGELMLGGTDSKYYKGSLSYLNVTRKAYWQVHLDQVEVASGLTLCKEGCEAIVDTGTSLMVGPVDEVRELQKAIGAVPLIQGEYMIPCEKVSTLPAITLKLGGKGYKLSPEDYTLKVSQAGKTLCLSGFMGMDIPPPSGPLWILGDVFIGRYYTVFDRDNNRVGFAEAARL
Consider `COCCCOc1cc(C[C@@H](C[C@H](N)[C@@H](O)C[C@H](C(=O)NCC(C)(C)Cn2cc(CCO)nn2)C(C)C)C(C)C)ccc1OC.Cl`, for which the inhibition entry was “inactive”.

Another assay has as its system Mus musculus. Briefly: Antihypersensitive activity in po dosed double transgenic hypertensive mouse harboring human angiotensinogen and human renin genes assessed as maximum reduction of mean arterial blood pressure monitored 24 hrs post dose. It counts as functional.
In the case of `COCCCOc1cc(C[C@@H](C[C@H](N)[C@@H](O)C[C@H](C(=O)NCC(C)(C)Cn2cc(CCO)nn2)C(C)C)C(C)C)ccc1OC.Cl`, the Activity came to 40 mmHg.

For a further assay, the system named is Mus musculus. Nature of the assay: Antihypersensitive activity in double transgenic hypertensive mouse harboring human angiotensinogen and human renin genes assessed as reduction of mean arterial blood pressure at 17 to 34 umol/kg, po monitored 24 hrs post dose. The assay is classed as functional, organism-based.
As to `COCCCOc1cc(C[C@@H](C[C@H](N)[C@@H](O)C[C@H](C(=O)NCC(C)(C)Cn2cc(CCO)nn2)C(C)C)C(C)C)ccc1OC.Cl`, the result was Active.

For the next assay, the system named is Mus musculus. Briefly: Antihypersensitive activity in po dosed double transgenic hypertensive mouse harboring human angiotensinogen and human renin genes assessed as time duration for sustained reduction of mean arterial blood pressure monitored 24 hrs post dose. The assay is classed as functional.
As to `COCCCOc1cc(C[C@@H](C[C@H](N)[C@@H](O)C[C@H](C(=O)NCC(C)(C)Cn2cc(CCO)nn2)C(C)C)C(C)C)ccc1OC.Cl`, the Time was found to be 14 h.

Another assay relates to Mus musculus. Briefly: Antihypersensitive activity in double transgenic hypertensive mouse harboring human angiotensinogen and human renin genes assessed as reduction of mean arterial blood pressure at 8.5 umol/kg, po monitored 24 hrs post dose. The assay is classed as functional, organism-based.
As to `COCCCOc1cc(C[C@@H](C[C@H](N)[C@@H](O)C[C@H](C(=O)NCC(C)(C)C(N)=O)C(C)C)C(C)C)ccc1OC`, the result was Active.
Turning to `COCCCOc1cc(C[C@@H](C[C@H](N)[C@@H](O)C[C@H](C(=O)NCC(C)(C)Cn2cc(CCO)nn2)C(C)C)C(C)C)ccc1OC.Cl`, the outcome was Active.

The target of a further assay is T2, Cathepsin E (Homo sapiens) (UniProt P14091).
T2 sequence (whole entry): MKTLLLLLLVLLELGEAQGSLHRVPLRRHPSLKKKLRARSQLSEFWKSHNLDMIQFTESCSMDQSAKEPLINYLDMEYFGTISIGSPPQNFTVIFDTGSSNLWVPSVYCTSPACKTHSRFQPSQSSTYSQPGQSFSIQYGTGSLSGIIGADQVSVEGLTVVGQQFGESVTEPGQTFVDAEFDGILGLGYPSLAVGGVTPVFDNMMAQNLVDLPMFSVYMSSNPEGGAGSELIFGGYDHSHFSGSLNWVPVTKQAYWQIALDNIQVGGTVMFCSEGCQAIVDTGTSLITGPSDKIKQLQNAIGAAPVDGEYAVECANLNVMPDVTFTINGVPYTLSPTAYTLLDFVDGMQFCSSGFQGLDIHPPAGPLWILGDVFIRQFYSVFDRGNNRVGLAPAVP
Briefly: Inhibition of human recombinant cathepsin E preincubated for 30 mins followed by substrate addition measured after 15 mins by fluorescence analysis.
For `COCCCOc1cc(C[C@@H](C[C@H](N)[C@@H](O)C[C@H](C(=O)NCC(C)(C)Cn2cc(CCO)nn2)C(C)C)C(C)C)ccc1OC.Cl`, the inhibition result is “inactive”.
